In ChEMBL document CHEMBL1133174, “Disubstituted indazoles as potent antagonists of the integrin alpha(v)beta(3)” (J Med Chem, 2000):
pIC50: −log10 of the molar value.

Experiments:
[1] = biological target: Integrin alpha-IIb/beta-3 (Homo sapiens, UniProt P05106+P08514); assay: Inhibition of aggregation of human gel-purified platelets (GPIIbIIIa GPP); format: functional
Method in brief: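 Human platelets from healthy-volunteer platelet-rich plasma were gel-purified on sepharose and used at 2×10^8 platelets/mL with 1 mM CaCl2 and 1 mg/mL fibrinogen. Aggregation was measured with or without compound at several concentrations and IC50 calculated. Values are single determinations.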

Integrin alpha-V/beta-3 [2] = biological target: T1, Integrin alpha-V/beta-3 (Homo sapiens, UniProt P05106+P06756); assay: Inhibitory activity against beta-3-transfected 293 cells using alpha-V beta-3 antagonism assay; format: functional, cell-based, HEK293
Method in brief: (§1)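 Fibrinogen-coated plates were blocked with BSA in PBS. HEK293 cells expressing human β3 subunit were preincubated 15 min at 37 °C with or without compound, then allowed to adhere for 60 min. Nonadherent cells were washed off with PBS, adherent cells lysed, and β-galactosidase activity read. IC50 was derived from standard curves and reported ± SEM.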

Integrin alpha-V/beta-3 [3] = biological target: T1, Integrin alpha-V/beta-3; assay: Inhibition of Vitronectin receptor (alpha V beta 3) binding; format: protein-complex assay
Integrin alpha-V/beta-3 [4] = biological target: T1, Integrin alpha-V/beta-3; assay: Inhibitory activity against beta-3-transfected 293 cells using alphaV-beta3 antagonism assay; format: functional, cell-based, HEK293; method in brief: as §1
Integrin alpha-V/beta-3 [5] = biological target: T1, Integrin alpha-V/beta-3; assay: Inhibition of adhesion of integrin beta-3-transfected HEK293 cells to fibrinogen; format: functional, cell-based; method in brief: as §1

T1 sequence (P05106 27-788 limits assumed): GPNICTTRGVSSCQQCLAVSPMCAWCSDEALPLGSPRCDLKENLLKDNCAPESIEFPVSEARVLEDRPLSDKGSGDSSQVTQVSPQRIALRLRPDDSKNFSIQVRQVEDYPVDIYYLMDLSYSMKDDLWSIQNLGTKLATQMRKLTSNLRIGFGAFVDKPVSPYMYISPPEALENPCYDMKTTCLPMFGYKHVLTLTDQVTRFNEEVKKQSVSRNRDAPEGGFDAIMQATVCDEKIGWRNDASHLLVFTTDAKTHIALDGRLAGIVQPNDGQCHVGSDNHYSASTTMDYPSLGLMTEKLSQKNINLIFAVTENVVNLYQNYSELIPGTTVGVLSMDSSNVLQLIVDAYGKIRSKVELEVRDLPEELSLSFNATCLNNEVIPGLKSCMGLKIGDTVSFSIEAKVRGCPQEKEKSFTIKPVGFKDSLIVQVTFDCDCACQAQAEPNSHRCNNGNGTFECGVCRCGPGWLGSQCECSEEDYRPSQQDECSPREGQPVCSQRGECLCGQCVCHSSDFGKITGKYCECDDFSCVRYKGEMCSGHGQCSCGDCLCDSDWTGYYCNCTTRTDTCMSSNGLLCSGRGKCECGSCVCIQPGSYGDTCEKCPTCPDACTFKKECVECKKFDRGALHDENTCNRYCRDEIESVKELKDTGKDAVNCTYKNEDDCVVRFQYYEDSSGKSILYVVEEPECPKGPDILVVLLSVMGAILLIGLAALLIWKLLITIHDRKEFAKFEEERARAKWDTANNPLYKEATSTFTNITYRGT
T1 sequence (P06756 31-889 limits assumed): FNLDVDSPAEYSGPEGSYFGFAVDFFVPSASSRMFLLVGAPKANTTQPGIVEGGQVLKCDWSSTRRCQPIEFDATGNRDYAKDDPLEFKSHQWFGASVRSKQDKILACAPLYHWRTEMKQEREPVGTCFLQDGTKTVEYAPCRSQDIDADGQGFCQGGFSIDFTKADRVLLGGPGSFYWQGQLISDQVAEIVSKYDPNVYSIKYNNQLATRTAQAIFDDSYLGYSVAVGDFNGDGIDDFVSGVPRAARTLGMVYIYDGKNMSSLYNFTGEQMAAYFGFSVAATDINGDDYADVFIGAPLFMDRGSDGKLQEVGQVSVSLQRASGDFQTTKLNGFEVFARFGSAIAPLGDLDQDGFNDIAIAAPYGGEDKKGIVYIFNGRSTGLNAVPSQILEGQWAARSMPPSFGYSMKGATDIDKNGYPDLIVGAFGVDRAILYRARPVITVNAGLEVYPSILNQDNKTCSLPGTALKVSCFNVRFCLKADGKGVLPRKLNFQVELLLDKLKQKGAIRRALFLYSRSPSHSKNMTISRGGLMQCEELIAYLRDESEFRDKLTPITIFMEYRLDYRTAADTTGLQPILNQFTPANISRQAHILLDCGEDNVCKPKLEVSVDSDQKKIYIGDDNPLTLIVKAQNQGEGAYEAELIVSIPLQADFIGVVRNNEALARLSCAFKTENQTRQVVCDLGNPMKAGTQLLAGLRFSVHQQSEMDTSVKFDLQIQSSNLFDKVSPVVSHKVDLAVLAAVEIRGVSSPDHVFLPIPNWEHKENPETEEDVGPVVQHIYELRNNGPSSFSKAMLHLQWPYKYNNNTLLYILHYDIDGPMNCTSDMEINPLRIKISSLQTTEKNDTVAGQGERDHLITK
T1 sequence (P06756 891-1048 limits assumed): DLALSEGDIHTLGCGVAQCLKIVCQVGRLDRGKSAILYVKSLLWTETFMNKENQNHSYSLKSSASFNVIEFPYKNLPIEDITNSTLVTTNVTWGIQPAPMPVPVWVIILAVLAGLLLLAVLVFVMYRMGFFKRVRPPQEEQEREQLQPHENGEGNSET
Integrin alpha-IIb/beta-3, sequence (P05106 27-788 limits assumed): as the sequence (P05106 27-788 limits assumed) above
Integrin alpha-IIb/beta-3, sequence (P08514 32-887 limits assumed): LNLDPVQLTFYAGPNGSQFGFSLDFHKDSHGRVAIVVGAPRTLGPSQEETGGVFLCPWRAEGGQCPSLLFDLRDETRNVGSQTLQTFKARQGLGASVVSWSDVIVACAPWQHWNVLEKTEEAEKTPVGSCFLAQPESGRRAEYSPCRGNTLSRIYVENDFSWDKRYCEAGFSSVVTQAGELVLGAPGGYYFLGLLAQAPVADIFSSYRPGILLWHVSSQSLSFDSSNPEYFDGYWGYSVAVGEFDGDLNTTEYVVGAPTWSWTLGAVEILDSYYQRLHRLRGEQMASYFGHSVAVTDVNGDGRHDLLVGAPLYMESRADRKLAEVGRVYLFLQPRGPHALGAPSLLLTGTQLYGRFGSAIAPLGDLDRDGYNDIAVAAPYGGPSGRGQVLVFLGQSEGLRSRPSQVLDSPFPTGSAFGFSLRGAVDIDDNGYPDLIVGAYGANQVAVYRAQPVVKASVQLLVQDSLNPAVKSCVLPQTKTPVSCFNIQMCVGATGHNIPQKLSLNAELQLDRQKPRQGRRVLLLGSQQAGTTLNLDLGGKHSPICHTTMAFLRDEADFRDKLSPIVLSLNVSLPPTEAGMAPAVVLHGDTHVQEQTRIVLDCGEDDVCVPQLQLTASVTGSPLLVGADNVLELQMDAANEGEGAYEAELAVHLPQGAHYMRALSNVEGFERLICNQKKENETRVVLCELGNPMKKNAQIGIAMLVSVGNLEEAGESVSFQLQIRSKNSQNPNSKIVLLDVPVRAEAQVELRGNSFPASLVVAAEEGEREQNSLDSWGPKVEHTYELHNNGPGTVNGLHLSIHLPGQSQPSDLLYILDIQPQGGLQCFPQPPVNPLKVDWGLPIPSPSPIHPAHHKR
Integrin alpha-IIb/beta-3, sequence (P08514 891-1039 limits assumed): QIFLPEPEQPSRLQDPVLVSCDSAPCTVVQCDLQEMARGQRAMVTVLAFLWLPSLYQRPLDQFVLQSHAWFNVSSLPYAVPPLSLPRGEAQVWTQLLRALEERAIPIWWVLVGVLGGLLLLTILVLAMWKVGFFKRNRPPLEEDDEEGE

Compound | pIC50 (Integrin alpha-V/beta-3 [2]) | other results
Cc1cc(C)c(S(=O)(=O)N[C@@H](CNC(=O)C2=NOC(CCCC(=O)Nc3ncc[nH]3)C2)C(=O)O)c(C)c1 (some centres undefined) |  | pIC50 [1]: 4.21
Cc1cc(C)c(S(=O)(=O)N[C@@H](CC(=O)Nc2ccc3c(cnn3CCCNc3ccccn3)c2)C(=O)O)c(C)c1 | 6.08 | 
Cc1cc(C)c(S(=O)(=O)N[C@@H](CNC(=O)c2cccc3c2cnn3CCCNc2ncc[nH]2)C(=O)O)c(C)c1 |  | pIC50 (Integrin alpha-V/beta-3 [3]): > 10.00; pIC50 (Integrin alpha-V/beta-3 [4]): 7.60
CC(C)CCC(=O)N[C@@H](CNC(=O)c1ccc2c(cnn2CCCNc2ccccn2)c1)C(=O)O | < 6.00 | 
Cc1cc(C)c(S(=O)(=O)N[C@@H](CNC(=O)c2ccc3c(cnn3CCCNc3cc[nH]n3)c2)C(=O)O)c(C)c1 | < 6.00 | 
O=C(O)CCNC(=O)c1ccc2c(cnn2CCCNc2ccccn2)c1 | < 6.00 | 
Cc1cc(C)c(S(=O)(=O)N[C@@H](CN(C)C(=O)c2ccc3c(cnn3CCCNc3ccccn3)c2)C(=O)O)c(C)c1 | < 6.00 | 
O=C(N[C@@H](CNC(=O)c1ccc2c(cnn2CCNC2=NCCN2)c1)C(=O)O)OCc1ccccc1 |  | pIC50 (Integrin alpha-V/beta-3 [3]): 7.29; pIC50 (Integrin alpha-V/beta-3 [4]): < 6.00
CC(C)CNS(=O)(=O)N[C@@H](CNC(=O)c1ccc2c(cnn2CCCNc2ccccn2)c1)C(=O)O | < 6.00 | 
O=C(NC[C@H](NS(=O)(=O)NCc1ccccc1)C(=O)O)c1ccc2c(cnn2CCCNc2ccccn2)c1 | 6.22 | 
O=C(NCc1ccccc1)N[C@@H](CNC(=O)c1ccc2c(cnn2CCCNc2ccccn2)c1)C(=O)O | < 6.00 | 
O=C(Nc1ccccc1)N[C@@H](CNC(=O)c1ccc2c(cnn2CCCNc2ccccn2)c1)C(=O)O | < 6.00 | 
O=C(O)CCNC(=O)c1ccc2c(cnn2CCCNc2ncc[nH]2)c1 | < 6.00 | 
CCCCS(=O)(=O)N[C@@H](CNC(=O)c1ccc2c(cnn2CCCNc2ccccn2)c1)C(=O)O | 6.44 | 
Cc1cc(C)c(S(=O)(=O)NCCNC(=O)c2ccc3c(cnn3CCCNc3ncc[nH]3)c2)c(C)c1 | < 6.00 | 
O=C(N[C@@H](CNC(=O)c1ccc2nn(CCCNC3=NCCN3)cc2c1)C(=O)O)OCc1ccccc1 |  | pIC50 (Integrin alpha-V/beta-3 [3]): 7.26; pIC50 (Integrin alpha-V/beta-3 [4]): < 6.00
O=C(N[C@H](CNC(=O)c1ccc2cnn(CCCNC3=NCCN3)c2c1)C(=O)O)OCc1ccccc1 |  | pIC50 (Integrin alpha-V/beta-3 [3]): 5.82; pIC50 (Integrin alpha-V/beta-3 [4]): < 6.00
O=C(NC[C@H](NS(=O)(=O)Cc1ccccc1)C(=O)O)c1ccc2c(cnn2CCCNc2ccccn2)c1 | < 6.00 | 
Cc1cc(C)c(S(=O)(=O)N[C@@H](CNC(=O)c2ccc3c(cnn3CCCNC3=NCCCN3)c2)C(=O)O)c(C)c1 |  | pIC50 (Integrin alpha-V/beta-3 [5]): 7.55
O=C(CCc1ccccc1)N[C@@H](CNC(=O)c1ccc2c(cnn2CCCNc2ccccn2)c1)C(=O)O | < 6.00 | 
Cc1cc(C)c(S(=O)(=O)N[C@@H](CNC(=O)c2ccc3c(cnn3CCCNC3=NCCN3)c2)C(=O)O)c(C)c1 |  | pIC50 (Integrin alpha-V/beta-3 [5]): 7.15
O=C(N[C@@H](CNC(=O)c1cccc2c1cnn2CCCNC1=NCCN1)C(=O)O)OCc1ccccc1 |  | pIC50 (Integrin alpha-V/beta-3 [3]): 8.14; pIC50 (Integrin alpha-V/beta-3 [4]): < 6.00
O=C(O)C[C@H](NC(=O)c1ccc2c(cnn2CCCNc2ccccn2)c1)C(=O)NCCc1ccccc1 | < 6.00 | 
O=C(N[C@@H](CNC(=O)c1ccc2c(cnn2CCCCNC2=NCCN2)c1)C(=O)O)OCc1ccccc1 |  | pIC50 (Integrin alpha-V/beta-3 [3]): 6.60; pIC50 (Integrin alpha-V/beta-3 [4]): < 6.00
O=C(N[C@H](CNC(=O)c1ccc2cn(CCCNC3=NCCN3)nc2c1)C(=O)O)OCc1ccccc1 |  | pIC50 (Integrin alpha-V/beta-3 [3]): 7.60; pIC50 (Integrin alpha-V/beta-3 [4]): < 6.00
O=C(N[C@@H](CNC(=O)c1ccc2c(cnn2CCCNC2=NCCN2)c1)C(=O)O)OCc1ccccc1 |  | pIC50 (Integrin alpha-V/beta-3 [3]): 8.42; pIC50 (Integrin alpha-V/beta-3 [4]): 6.34
Cc1cc(C)c(NC(=O)[C@H](CC(=O)O)NC(=O)c2ccc3c(cnn3CCCNc3ccccn3)c2)c(C)c1 | < 6.00 | 

More lines, main results first:

pIC50 (Integrin alpha-V/beta-3 [2]) | Compound | other results
8.33 | O=C(NC[C@H](NS(=O)(=O)c1ccc2ccccc2c1)C(=O)O)c1ccc2c(cnn2CCCNc2ncc[nH]2)c1 | 
8.00 | O=C(NC[C@H](NS(=O)(=O)c1ccc(Cl)c(Cl)c1)C(=O)O)c1ccc2c(cnn2CCCNc2ncc[nH]2)c1 | 
6.92 | CC(C)(C)c1ccc(S(=O)(=O)N[C@@H](CNC(=O)c2ccc3c(cnn3CCCNc3ncc[nH]3)c2)C(=O)O)cc1 | 
6.52 | O=C(N[C@@H](CNC(=O)c1ccc2c(cnn2CCCNc2ccccn2)c1)C(=O)O)OCc1ccccc1 | 
7.13 | O=C(N[C@@H](CNC(=O)c1ccc2c(cnn2CCCNc2ncc[nH]2)c1)C(=O)O)OCc1ccccc1 | 
6.92 | O=C(NC[C@H](NS(=O)(=O)c1ccccc1)C(=O)O)c1ccc2c(cnn2CCCNc2ccccn2)c1 | 
6.82 | CC(=O)Nc1ccc(S(=O)(=O)N[C@@H](CNC(=O)c2ccc3c(cnn3CCCNc3ncc[nH]3)c2)C(=O)O)cc1 | 
8.00 | O=C(NC[C@H](NS(=O)(=O)c1ccc(Cl)cc1)C(=O)O)c1ccc2c(cnn2CCCNc2ncc[nH]2)c1 | 
7.89 | O=C(NC[C@H](NS(=O)(=O)c1cccc2ccccc12)C(=O)O)c1ccc2c(cnn2CCCNc2ncc[nH]2)c1 | 
7.59 | COc1ccc(S(=O)(=O)N[C@@H](CNC(=O)c2ccc3c(cnn3CCCNc3ncc[nH]3)c2)C(=O)O)cc1 | 
6.44 | Cc1cc(C)c(NS(=O)(=O)N[C@@H](CNC(=O)c2ccc3c(cnn3CCCNc3ccccn3)c2)C(=O)O)c(C)c1 | 
7.36 | O=C(NC[C@H](NS(=O)(=O)c1ccccc1)C(=O)O)c1ccc2c(cnn2CCCNc2ncc[nH]2)c1 | 
7.32 | Cc1cc(C)c(S(=O)(=O)N[C@@H](CNC(=O)c2ccc3c(cnn3CCCNc3ccccn3)c2)C(=O)O)c(C)c1 | 
6.54 | Cc1cc(C)c(S(=O)(=O)N[C@H](CNC(=O)c2ccc3c(cnn3CCCNc3ncc[nH]3)c2)C(=O)O)c(C)c1 | 
7.46 | O=C(NC[C@H](NS(=O)(=O)c1ccc(-c2ccccc2)cc1)C(=O)O)c1ccc2c(cnn2CCCNc2ncc[nH]2)c1 | 
8.64 | Cc1cc(C)c(S(=O)(=O)N[C@@H](CNC(=O)c2ccc3c(cnn3CCCNc3ncc[nH]3)c2)C(=O)O)c(C)c1 | 
8.07 | O=C(NC[C@H](NS(=O)(=O)c1c(Cl)cccc1Cl)C(=O)O)c1ccc2c(cnn2CCCNc2ncc[nH]2)c1 | 
8.31 | Cc1cc(-c2ccccc2)cc(C)c1S(=O)(=O)N[C@@H](CNC(=O)c1ccc2c(cnn2CCCNc2ncc[nH]2)c1)C(=O)O | 
6.62 | CC(C)COC(=O)N[C@@H](CNC(=O)c1ccc2c(cnn2CCCNc2ccccn2)c1)C(=O)O | 
6.77 | O=C(NC[C@H](NS(=O)(=O)Nc1ccccc1)C(=O)O)c1ccc2c(cnn2CCCNc2ccccn2)c1 | 
7.28 | O=C(NC[C@H](NS(=O)(=O)c1ccc(C(F)(F)F)cc1)C(=O)O)c1ccc2c(cnn2CCCNc2ncc[nH]2)c1 | 
7.80 | Cc1ccc(S(=O)(=O)N[C@@H](CNC(=O)c2ccc3c(cnn3CCCNc3ncc[nH]3)c2)C(=O)O)cc1 | 
7.25 | Cc1cc(C)c(S(=O)(=O)N[C@@H](CNC(=O)c2ccc3c(cnn3CCC(=O)Nc3ncc[nH]3)c2)C(=O)O)c(C)c1 | 
8.00 | Cc1cccc(C)c1S(=O)(=O)N[C@@H](CNC(=O)c1ccc2c(cnn2CCCNc2ncc[nH]2)c1)C(=O)O | 
